# From ChEMBL document CHEMBL1155469, “Peptide nucleic acids conjugated to short basic peptides show improved pharmacokinetics and antisense activity in adipose tissue” (J Med Chem, 2010)
# The source made the active and inactive calls. The rule behind the calls is not given here.
# Key:
# BCL1 [1] = experiment: Inhibition of CD40 protein expression in mouse BCL1 cells after 62 hrs by Western blotting; type: functional, cell-based; conditions: BCL1, 62 h
# Mus musculus [2] = experiment: Inhibition of PTEN expression in Balb/C mouse liver at 40 mg/kg, ip administered thrice a week for 2 weeks measured 48 hrs after last dose by Western blot analysis; type: functional, organism-based; parameters: dose 40 mg/kg
# Procedure, shortened: (§1)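 Male Balb/c mice, 6–8 wk, n=4/group, dosed i.p. in PBS 3x/wk for 2 wk and killed 48 h after the last dose. Tissue was homogenized in RIPA buffer with protease inhibitors, and protein was measured by Lowry assay. Lysates were run on 10% PAGE and blotted to PVDF. Blots were probed with rabbit anti-PTEN (1:1000) and HRP anti-rabbit (1:2500), with ECL detection.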
# Mus musculus [3] = experiment: Inhibition of PTEN expression in Balb/C mouse kidney at 40 mg/kg, ip administered thrice a week for 2 weeks measured 48 hrs after last dose by Western blot analysis; type: functional, organism-based; parameters: dose 40 mg/kg; procedure, shortened: as §1
# Mus musculus [4] = experiment: Toxicity in Balb/C mouse assessed as change in blood urea nitrogen levels at 40 mg/kg, ip administered thrice a week for 2 weeks measured 48 hrs after last dose; type: organism-based; parameters: dose 40 mg/kg, route intraperitoneal; conditions: in vivo
# Procedure, shortened: (§2)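 Male Balb/c mice, 6–8 wk, n=4/group, received compound i.p. in PBS (10 ul/g) 3x/wk for 2 wk. Body weight was monitored throughout. At 48 h after the last dose, mice were anesthetized with isoflurane and bled by cardiac puncture. Serum AST, ALT, BUN, bilirubin, glucose and triglycerides were compared with the saline group. ALT rise below 2x normal was counted as absent.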
# Mus musculus [5] = experiment: Toxicity in Balb/C mouse assessed as change in serum bilirubin levels at 40 mg/kg, ip administered thrice a week for 2 weeks measured 48 hrs after last dose; type: organism-based; parameters: dose 40 mg/kg, route intraperitoneal; conditions: in vivo; procedure, shortened: as §2
# Mus musculus [6] = experiment: Toxicity in Balb/C mouse assessed as change in serum triglyceride levels at 40 mg/kg, ip administered thrice a week for 2 weeks measured 48 hrs after last dose; type: organism-based; parameters: dose 40 mg/kg, route intraperitoneal; conditions: in vivo; procedure, shortened: as §2
# Mus musculus [7] = experiment: Toxicity in Balb/C mouse assessed as change in body weight at 40 mg/kg, ip administered thrice a week for 2 weeks measured 48 hrs after last dose; type: organism-based; parameters: dose 40 mg/kg, route intraperitoneal; conditions: in vivo; procedure, shortened: as §2
# Mus musculus [8] = experiment: Toxicity in Balb/C mouse assessed as change in serum AST levels at 40 mg/kg, ip administered thrice a week for 2 weeks measured 48 hrs after last dose; type: organism-based; parameters: dose 40 mg/kg, route intraperitoneal; conditions: in vivo; procedure, shortened: as §2
# BCL1 [9] = experiment: Inhibition of PTEN expression in mouse BCL1 cells after 62 hrs by Western blotting; type: functional, cell-based; conditions: BCL1, 62 h
# Procedure, shortened: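 BCL1 cells were grown in DMEM with 10% FBS at 37 °C, 5% CO2. Compound was delivered to 2×10^6 cells by electroporation (200 V, 1000 uF, 13 ohms), and cells were harvested 62 h later. Western blot of RIPA lysates used rabbit anti-PTEN and anti-CD40 (1:1000) with HRP secondary and ECL detection. PTEN was normalized to CD40. n=3, mean ± SD.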
# Mus musculus [10] = experiment: Toxicity in Balb/C mouse assessed as change in serum glucose levels at 40 mg/kg, ip administered thrice a week for 2 weeks measured 48 hrs after last dose; type: organism-based; parameters: dose 40 mg/kg, route intraperitoneal; conditions: in vivo; procedure, shortened: as §2
# Mus musculus [11] = experiment: Toxicity in Balb/C mouse assessed as change in serum ALT levels at 40 mg/kg, ip administered thrice a week for 2 weeks measured 48 hrs after last dose; type: organism-based; parameters: dose 40 mg/kg, route intraperitoneal; conditions: in vivo; procedure, shortened: as §2
# Mus musculus [12] = experiment: Acute toxicity in Balb/C mouse assessed as reduction in body weight at 1.5 to 6.0 umol/kg, ip administered thrice a week for 2 weeks measured 48 hrs after last dose; type: organism-based; conditions: in vivo
# Procedure, shortened: (§3)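 Male Balb/c mice aged 6–8 weeks, n=4 per group, dosed i.p. with compound suspended in PBS and filter sterilized, 10 ul/g body weight. Body weight tracked throughout the live phase. Under isoflurane anaesthesia, terminal cardiac-puncture bleed; serum taken for transaminases and other chemistries. Sacrifice by cervical dislocation 48 h after last dose, with liver and spleen weighed at necropsy. Kidneys examined by histopathology.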
# Mus musculus [13] = experiment: Acute toxicity in Balb/C mouse assessed as change in spleen weight at 1.5 to 6.0 umol/kg, ip administered thrice a week for 2 weeks measured 48 hrs after last dose; type: organism-based; conditions: in vivo; procedure, shortened: as §3
# Mus musculus [14] = experiment: Inhibition of IR expression in Balb/C mouse kidney assessed as upregulation of IR-A transcript at 6.0 umol/kg, ip administered thrice a week for 2 weeks measured 48 hrs after last dose […]; type: functional, organism-based
# Procedure, shortened: (§4)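 Male Balb/c mice, n=4 per group, dosed i.p. in PBS and sacrificed 48 h after last dose. Liver, kidney and adipose tissue homogenised at once in 4 M guanidine isothiocyanate, 25 mM EDTA, 50 mM Tris-HCl pH 6. RNA purified on columns and run by fluorescence-based quantitative RT-PCR. Target transcript levels normalised to cyclophilin A and expressed relative to saline-treated controls.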
# Mus musculus [15] = experiment: Inhibition of IR expression in Balb/C mouse adipose tissue assessed as upregulation of IR-A transcript at 6.0 umol/kg, ip administered thrice a week for 2 weeks measured 48 hrs after last dose by […]; type: functional; procedure, shortened: as §4
# Mus musculus [16] = experiment: Acute toxicity in Balb/C mouse assessed as change in liver weight at 1.5 to 6.0 umol/kg, ip administered thrice a week for 2 weeks measured 48 hrs after last dose; type: organism-based; conditions: in vivo; procedure, shortened: as §3
# Mus musculus [17] = experiment: Inhibition of IR expression in Balb/C mouse liver assessed as reduction in IR-B transcript at 6.0 umol/kg, ip administered thrice a week for 2 weeks measured 48 hrs after last dose […]; type: functional, organism-based; procedure, shortened: as §4
# Mus musculus [18] = experiment: Inhibition of IR expression in Balb/C mouse kidney assessed as upregulation of IR-A transcript at 1.5 umol/kg, ip administered thrice a week for 2 weeks measured 48 hrs after last dose […]; type: functional, organism-based; procedure, shortened: as §4
# Mus musculus [19] = experiment: Inhibition of IR expression in Balb/C mouse kidney assessed as reduction in IR-B transcript at 6.0 umol/kg, ip administered thrice a week for 2 weeks measured 48 hrs after last dose […]; type: functional, organism-based; procedure, shortened: as §4
# Mus musculus [20] = experiment: Inhibition of IR expression in Balb/C mouse adipose tissue assessed as reduction in IR-B transcript at 6.0 umol/kg, ip administered thrice a week for 2 weeks measured 48 hrs after last dose […]; type: functional; procedure, shortened: as §4
# Mus musculus [21] = experiment: Inhibition of IR expression in Balb/C mouse liver assessed as upregulation of IR-A transcript at 1.5 umol/kg, ip administered thrice a week for 2 weeks measured 48 hrs after last dose by quantitative RT-PCR analysis
# Mus musculus [22] = experiment: Inhibition of IR expression in Balb/C mouse kidney assessed as reduction in IR-B transcript at 1.5 umol/kg, ip administered thrice a week for 2 weeks measured 48 hrs after last dose […]; type: functional, organism-based; procedure, shortened: as §4
# Mus musculus [23] = experiment: Inhibition of IR expression in Balb/C mouse liver assessed as upregulation of IR-A transcript at 6.0 umol/kg, ip administered thrice a week for 2 weeks measured 48 hrs after last dose by quantitative RT-PCR analysis
# Mus musculus [24] = experiment: Acute toxicity in Balb/C mouse assessed as change in plasma chemistry at 1.5 to 6.0 umol/kg, ip administered thrice a week for 2 weeks measured 48 hrs after last dose; type: organism-based; conditions: in vivo; procedure, shortened: as §3
smiles,measurement,setting,value
Cc1cn(CC(=O)N(CCNC(=O)CN(CCNC(=O)CN(CCNC(=O)CN(CCNC(=O)CN(CCNC(=O)CN(CCNC(=O)CN(CCNC(=O)CN(CCNC(=O)CN(CCNC(=O)CN(CCNC(=O)CN(CCNC(=O)CN(CCN)C(=O)Cn2ccc(N)nc2=O)C(=O)Cn2cnc3c(N)ncnc32)C(=O)Cn2ccc(N)nc2=O)C(=O)Cn2cnc3c(N)ncnc32)C(=O)Cn2cnc3c(=O)[nH]c(N)nc32)C(=O)Cn2cnc3c(N)ncnc32)C(=O)Cn2cc(C)c(=O)[nH]c2=O)C(=O)Cn2cnc3c(=O)[nH]c(N)nc32)C(=O)Cn2cnc3c(N)ncnc32)C(=O)Cn2ccc(N)nc2=O)C(=O)Cn2cnc3c(N)ncnc32)CC(=O)NCCN(CC(=O)NCCN(CC(=O)NCCN(CC(=O)N[C@@H](CCCCN)C(N)=O)C(=O)Cn2cnc3c(=O)[nH]c(N)nc32)C(=O)Cn2cnc3c(N)ncnc32)C(=O)Cn2cc(C)c(=O)[nH]c2=O)c(=O)[nH]c1=O,IC50,BCL1 [1],0.9 µM
COCCO[C@@H]1[C@H](OP(=O)(S)OC[C@H]2O[C@@H](n3cc(C)c(=O)[nH]c3=O)C[C@@H]2OP(=O)(S)OC[C@H]2O[C@@H](n3ccc(N)nc3=O)[C@H](OCCOC)[C@@H]2OP(=O)(S)OC[C@H]2O[C@@H](n3cnc4c(N)ncnc43)[C@H](OCCOC)[C@@H]2OP(=O)(S)OC[C@H]2O[C@@H](n3cnc4c(=O)[nH]c(N)nc43)[C@H](OCCOC)[C@@H]2OP(=O)(S)OC[C@H]2O[C@@H](n3ccc(N)nc3=O)[C@H](OCCOC)[C@@H]2OP(=O)(S)OC[C@H]2O[C@@H](n3cnc4c(N)ncnc43)[C@H](OCCOC)[C@@H]2OP(=O)(S)OC[C@H]2O[C@@H](n3ccc(N)nc3=O)[C@H](OCCOC)[C@@H]2OP(=O)(S)OC[C@H]2O[C@@H](n3cnc4c(N)ncnc43)[C@H](OCCOC)[C@@H]2OP(=O)(S)OC[C@H]2O[C@@H](n3cc(C)c(=O)[nH]c3=O)C[C@@H]2OP(=O)(S)OC[C@H]2O[C@@H](n3ccc(N)nc3=O)[C@H](OCCOC)[C@@H]2OP(=O)(S)OC[C@H]2O[C@@H](n3cc(C)c(=O)[nH]c3=O)C[C@@H]2OP(=O)(S)OC[C@H]2O[C@@H](n3cnc4c(N)ncnc43)[C@H](OCCOC)[C@@H]2OP(=O)(S)OC[C@H]2O[C@@H](n3ccc(N)nc3=O)[C@H](OCCOC)[C@@H]2OP(=O)(S)OC[C@H]2O[C@@H](n3cnc4c(N)ncnc43)[C@H](OCCOC)[C@@H]2OP(=O)(S)OC[C@H]2O[C@@H](n3cnc4c(N)ncnc43)[C@H](OCCOC)[C@@H]2OP(=O)(S)OC[C@H]2O[C@@H](n3cnc4c(=O)[nH]c(N)nc43)[C@H](OCCOC)[C@@H]2OP(=O)(S)OC[C@H]2O[C@@H](n3cnc4c(N)ncnc43)[C@H](OCCOC)[C@@H]2OP(=O)(S)OC[C@H]2O[C@@H](n3cnc4c(N)ncnc43)[C@H](OCCOC)[C@@H]2OP(=O)(S)OC[C@H]2O[C@@H](n3cnc4c(N)ncnc43)[C@H](OCCOC)[C@@H]2O)[C@@H](CO)O[C@H]1n1ccc(N)nc1=O (some centres undefined),inhibition,Mus musculus [2],inactive
same,inhibition,Mus musculus [3],inactive
same,Activity,Mus musculus [4],Non-toxic
same,Activity,Mus musculus [5],Non-toxic
same,Activity,Mus musculus [6],Non-toxic
same,Activity,Mus musculus [7],Non-toxic
same,Activity,Mus musculus [8],Non-toxic
same,IC50,BCL1 [9],1 µM
same,Activity,Mus musculus [10],Non-toxic
same,Activity,Mus musculus [11],Non-toxic
COCCO[C@@H]1[C@H](OP(=O)(S)OC[C@H]2O[C@@H](n3cnc4c(N)ncnc43)[C@H](OCCOC)[C@@H]2O)[C@@H](COP(=O)(S)O[C@H]2[C@@H](OCCOC)[C@H](n3ccc(N)nc3=O)O[C@@H]2COP(=O)(S)O[C@H]2[C@@H](OCCOC)[C@H](n3cnc4c(N)ncnc43)O[C@@H]2COP(=O)(S)O[C@H]2[C@@H](OCCOC)[C@H](n3ccc(N)nc3=O)O[C@@H]2COP(=O)(S)O[C@H]2[C@@H](OCCOC)[C@H](n3cnc4c(=O)[nH]c(N)nc43)O[C@@H]2COP(=O)(S)O[C@H]2[C@@H](OCCOC)[C@H](n3cnc4c(=O)[nH]c(N)nc43)O[C@@H]2COP(=O)(S)O[C@H]2[C@@H](OCCOC)[C@H](n3ccc(N)nc3=O)O[C@@H]2COP(=O)(S)O[C@H]2C[C@H](n3cc(C)c(=O)[nH]c3=O)O[C@@H]2COP(=O)(S)O[C@H]2[C@@H](OCCOC)[C@H](n3ccc(N)nc3=O)O[C@@H]2COP(=O)(S)O[C@H]2[C@@H](OCCOC)[C@H](n3ccc(N)nc3=O)O[C@@H]2COP(=O)(S)O[C@H]2C[C@H](n3cc(C)c(=O)[nH]c3=O)O[C@@H]2COP(=O)(S)O[C@H]2[C@@H](OCCOC)[C@H](n3cnc4c(=O)[nH]c(N)nc43)O[C@@H]2COP(=O)(S)O[C@H]2C[C@H](n3cc(C)c(=O)[nH]c3=O)O[C@@H]2COP(=O)(S)O[C@H]2[C@@H](OCCOC)[C@H](n3ccc(N)nc3=O)O[C@@H]2COP(=O)(S)O[C@H]2[C@@H](OCCOC)[C@H](n3cnc4c(N)ncnc43)O[C@@H]2COP(=O)(S)O[C@H]2C[C@H](n3cc(C)c(=O)[nH]c3=O)O[C@@H]2COP(=O)(S)O[C@H]2[C@@H](OCCOC)[C@H](n3ccc(N)nc3=O)O[C@@H]2COP(=O)(S)O[C@H]2[C@@H](OCCOC)[C@H](n3ccc(N)nc3=O)O[C@@H]2COP(=O)(S)O[C@H]2[C@@H](OCCOC)[C@H](n3cnc4c(N)ncnc43)O[C@@H]2CO)O[C@H]1n1ccc(N)nc1=O (some centres undefined),Activity,Mus musculus [12],Non-toxic
same,Activity,Mus musculus [13],Non-toxic
same,Activity,Mus musculus [14],Active
same,Activity,Mus musculus [15],Active
same,Activity,Mus musculus [16],Non-toxic
same,Activity,Mus musculus [17],Active
same,Activity,Mus musculus [18],Active
same,Activity,Mus musculus [19],inactive
same,Activity,Mus musculus [20],Active
same,Activity,Mus musculus [21],Active
same,Activity,Mus musculus [22],inactive
same,Activity,Mus musculus [23],Active
same,Activity,Mus musculus [24],Non-toxic
